Published values collected from several papers.
Protocols differ between the studies behind these lines.
Target: Serine/threonine-protein kinase BRSK2 (BRSK2, Homo sapiens, UniProt Q8IWQ3)
Tested at: 1 µM
One construct used (Q8IWQ3 1-736): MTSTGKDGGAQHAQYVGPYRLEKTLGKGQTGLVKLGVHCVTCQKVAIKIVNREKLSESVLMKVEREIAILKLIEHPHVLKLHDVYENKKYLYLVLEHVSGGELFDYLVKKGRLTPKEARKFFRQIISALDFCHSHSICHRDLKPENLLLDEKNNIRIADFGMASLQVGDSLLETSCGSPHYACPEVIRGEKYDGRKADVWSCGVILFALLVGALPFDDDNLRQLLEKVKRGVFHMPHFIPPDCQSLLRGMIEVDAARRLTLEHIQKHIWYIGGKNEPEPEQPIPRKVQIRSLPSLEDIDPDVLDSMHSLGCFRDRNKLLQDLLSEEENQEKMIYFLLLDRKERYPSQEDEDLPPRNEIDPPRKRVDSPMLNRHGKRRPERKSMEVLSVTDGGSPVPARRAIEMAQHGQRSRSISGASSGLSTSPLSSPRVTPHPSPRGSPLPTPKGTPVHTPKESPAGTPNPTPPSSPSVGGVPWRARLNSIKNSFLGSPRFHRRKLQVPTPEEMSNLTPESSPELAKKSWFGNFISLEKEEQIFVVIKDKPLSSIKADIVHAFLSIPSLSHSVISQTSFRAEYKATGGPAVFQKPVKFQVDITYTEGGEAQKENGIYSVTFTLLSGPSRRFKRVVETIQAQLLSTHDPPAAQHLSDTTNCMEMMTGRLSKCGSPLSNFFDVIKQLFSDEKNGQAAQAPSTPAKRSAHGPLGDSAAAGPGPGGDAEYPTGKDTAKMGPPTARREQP

O=C(Nc1c[nH]nc1C(=O)NC1CCNCC1)c1cc(F)cc(F)c1 — remaining binding (binding; competition with immobilised ligand): 100%
O=C(Nc1cccnn1)N1CC(C/C=C/c2cncc(Oc3ccc(C(F)(F)F)cn3)n2)C1 — remaining binding (cell-free assay; competition with immobilised ligand): 100%
O=C(NCCCN1CCOCC1)c1ccc(Nc2ncc(Cl)c(-c3ccc(Cl)s3)n2)cc1 — remaining binding (binding; competition with immobilised ligand): 45%
O=C(O)[C@@H]1[C@@H](Cn2nnc3ccccc3c2=O)CC[C@H]1C(=O)c1ccc(OCCC2CCOCC2)cc1 — remaining binding (cell-free assay; competition with immobilised ligand): 100%
CN(CCCC(F)(F)F)c1nccc(-c2cnn3ncccc23)n1 — remaining binding (binding): 100%
CNC(=O)[C@@H]1CC[C@@H](n2c(-c3ccc4cnccc4c3)nc3ccc(C(=O)NCc4cccc(C(N)=O)c4)cc32)C1 — remaining binding (binding; competition with immobilised ligand): 93%
c1cnn2ncc(-c3ccnc(N4CCC45COC5)n3)c2c1 — remaining binding (binding): 84%
CCN1CCN(Cc2ccc(C(=O)Nc3ccc(C)c(Oc4ccc5c(c4)CC(=O)N5)c3)cc2C(F)(F)F)CC1 — remaining binding (binding; competition with immobilised ligand): 100%
CN(C)c1nccc(-c2cnn3ncccc23)n1 — remaining binding (binding): 84%
C=CC(=O)N1CCC(C(=O)NCC(=O)N2CCN(c3nc(-c4cnc(N)nc4C(F)F)nc(N4CCOCC4)n3)CC2)CC1 — remaining binding (binding; competition with immobilised ligand): 100%
NS(=O)(=O)c1cc(NC(=O)Cc2ccccc2)ccc1Oc1cccc(Cl)c1 — remaining binding (cell-free assay; competition with immobilised ligand): 91%
COc1cnc(Nc2cccc(S(N)(=O)=O)c2)nc1N1CCN(c2ccccc2)C(=O)C1 — remaining binding (binding; competition with immobilised ligand): 100%
O=C(NCCCN1CCOCC1)c1ccc(Nc2nccc(-c3cc4ccccc4s3)n2)cc1 — remaining binding (binding; competition with immobilised ligand): 77%
CN(C)c1nccc(-c2cnc3ncccn23)n1 — remaining binding (binding): 100%
Nc1ncc2c(n1)-c1c([nH]c3ccc(C#CC4CC4)cc13)CCCC2 — remaining binding (binding; competition with immobilised ligand): 93%
COc1cc(-c2cn(C3CCc4ccccc4N(CC(F)(F)F)C3=O)nn2)ccc1-n1ccc(C)n1 (stereo not drawn) — remaining binding (cell-free assay; competition with immobilised ligand): 97%
C[C@@H]1CCN(c2nccc(-c3cnn4ncccc34)n2)C1 — remaining binding (binding): 91%
O=C(NS(=O)(=O)c1ccc(NCC2CCOCC2)c([N+](=O)[O-])c1)c1ccc(N2CCN(Cc3ccc(C(F)(F)F)cc3-c3ccc(Cl)cc3)CC2)cc1Oc1cnc2[nH]ccc2c1 — remaining binding (cell-free assay; competition with immobilised ligand): 87%
N[C@@H]1CCN(c2nccc(-c3cnn4ncccc34)n2)C1 — remaining binding (binding): 100%
Nc1cnc(N2CCc3cc(S(=O)(=O)Nc4c(F)cc(Cl)cc4F)cc(N4CCCC4=O)c32)nc1 — remaining binding (cell-free assay; competition with immobilised ligand): 80%
O=C(c1ccc(Nc2ncc(Cl)c(-c3ccc(Cl)s3)n2)cc1)N1CCC(N2CCCC2)CC1 — remaining binding (binding; competition with immobilised ligand): 58%
